Laboratory results published in ChEMBL document CHEMBL1147981, “Small molecule activators of SIRT1 as therapeutics for the treatment of type 2 diabetes” (Nature, 2007).
Activity calls are given as the source filed them. No cut-off for these calls is given here.

What was measured:
[1] = biological target: T1, NAD-dependent protein deacetylase sirtuin-3, mitochondrial (Homo sapiens, UniProt Q9NTG7); assay: Activation of SIRT3 by mass spectrometry assay
T1 sequence (Q9NTG7 whole entry): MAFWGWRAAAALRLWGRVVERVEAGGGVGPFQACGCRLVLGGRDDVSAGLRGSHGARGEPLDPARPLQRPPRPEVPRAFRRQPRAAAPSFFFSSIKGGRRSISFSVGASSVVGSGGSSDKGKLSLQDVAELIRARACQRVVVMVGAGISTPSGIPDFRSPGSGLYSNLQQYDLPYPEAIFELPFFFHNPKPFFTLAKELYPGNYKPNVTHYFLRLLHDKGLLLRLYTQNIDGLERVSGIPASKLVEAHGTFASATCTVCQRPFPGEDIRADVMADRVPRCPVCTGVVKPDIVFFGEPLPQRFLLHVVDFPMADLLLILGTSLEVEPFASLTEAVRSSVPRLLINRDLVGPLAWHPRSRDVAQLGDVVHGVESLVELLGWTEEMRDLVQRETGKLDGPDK

[2] = biological target: T2, NAD-dependent protein deacetylase sirtuin-1 (Homo sapiens) (UniProt Q96EB6); assay: (§1) Activation of human SIRT1 expressed in Escherichia coli BL21 by mass spectrometry assay
T2 sequence (whole entry): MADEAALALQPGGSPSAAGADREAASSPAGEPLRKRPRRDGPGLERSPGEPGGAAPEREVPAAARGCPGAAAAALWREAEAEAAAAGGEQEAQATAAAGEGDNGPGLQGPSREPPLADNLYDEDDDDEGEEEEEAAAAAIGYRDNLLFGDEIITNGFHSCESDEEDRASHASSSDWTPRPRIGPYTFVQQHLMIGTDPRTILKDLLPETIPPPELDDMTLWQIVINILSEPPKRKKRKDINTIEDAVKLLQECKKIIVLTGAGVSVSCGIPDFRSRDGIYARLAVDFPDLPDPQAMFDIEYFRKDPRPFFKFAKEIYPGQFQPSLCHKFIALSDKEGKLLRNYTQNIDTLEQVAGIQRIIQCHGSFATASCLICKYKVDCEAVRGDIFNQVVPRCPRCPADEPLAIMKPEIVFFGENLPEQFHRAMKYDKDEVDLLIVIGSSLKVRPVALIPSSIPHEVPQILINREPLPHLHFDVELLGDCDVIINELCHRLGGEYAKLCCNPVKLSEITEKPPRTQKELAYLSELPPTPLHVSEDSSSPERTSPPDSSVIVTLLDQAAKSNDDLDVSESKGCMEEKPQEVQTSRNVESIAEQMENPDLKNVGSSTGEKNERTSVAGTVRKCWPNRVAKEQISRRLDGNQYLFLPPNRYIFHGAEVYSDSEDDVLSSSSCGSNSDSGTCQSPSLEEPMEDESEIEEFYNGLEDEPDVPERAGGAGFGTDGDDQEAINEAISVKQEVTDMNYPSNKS

[3] = biological target: T3, NAD-dependent protein deacetylase sirtuin-1 (Homo sapiens, UniProt Q96EB6); assay: as §1
T3 sequence (Q96EB6 whole entry): T2 sequence (whole entry)

[4] = biological target: T2, NAD-dependent protein deacetylase sirtuin-1 (Homo sapiens); assay: Activation of SIRT1 in human U2OS cells assessed as decrease in deacetylation level at 10 uM; format: cell-based
Method in brief: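 U-2 OS cells seeded 1.5 × 10⁴/well; compounds in DMSO added after 24 h, then doxorubicin 1 μg/ml final to induce p53. Fixed, permeabilized, immunostained for Ac-Lys382-p53 and beta-tubulin, infrared scan; background-corrected acetyl signal normalized to tubulin, then to vehicle as % acetylated p53. Replicate plates co-treated with a SIRT1-specific inhibitor.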

[5] = biological target: T2, NAD-dependent protein deacetylase sirtuin-1 (Homo sapiens); assay: Activation of human SIRT1 assessed as decrease in Km of enzyme for acetylated peptide substrate by mass spectrometry assay
[6] = biological target: T3, NAD-dependent protein deacetylase sirtuin-1; assay: Binding affinity to human SIRT1 by isothermal titration calorimetry
[7] = biological target: T4, NAD-dependent protein deacetylase sirtuin-2 (Homo sapiens, UniProt Q8IXJ6); assay: Activation of SIRT2 by mass spectrometry assay
T4 sequence (Q8IXJ6 whole entry): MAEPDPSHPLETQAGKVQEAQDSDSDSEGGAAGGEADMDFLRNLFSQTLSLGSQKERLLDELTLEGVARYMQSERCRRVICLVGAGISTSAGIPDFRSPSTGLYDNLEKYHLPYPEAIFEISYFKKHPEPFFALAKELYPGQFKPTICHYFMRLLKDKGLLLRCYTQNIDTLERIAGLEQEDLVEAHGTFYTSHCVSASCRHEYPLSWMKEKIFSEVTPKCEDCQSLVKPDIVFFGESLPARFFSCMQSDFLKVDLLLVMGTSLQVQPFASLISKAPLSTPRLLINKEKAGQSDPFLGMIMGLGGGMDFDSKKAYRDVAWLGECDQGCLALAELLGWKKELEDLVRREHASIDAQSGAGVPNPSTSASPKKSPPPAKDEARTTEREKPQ

| EC50 [1] [µM] | Activity [2] [%] | EC50 [3] [nM] | Activity [4] | Activity [5] | Kd [6] [µM] | EC50 [7] [µM] | SMILES |
| --- | --- | --- | --- | --- | --- | --- | --- |
| > 300 | 447 | 2900 | Active | Active | 16.2 | > 300 | COc1cc(C(=O)Nc2ccccc2-c2cn3c(CN4CCNCC4)csc3n2)cc(OC)c1OC |
| > 300 | 296 | 360 | Active | Active |  | > 300 | O=C(Nc1ccccc1-c1cn2c(CN3CC[C@@H](O)C3)csc2n1)c1ccc2ccccc2c1 |
